# An excerpt weighted towards active compounds, which were near 1.9% of everything screened.
# Runt-SMMHC FRET – Runt domain-CBFb-SMMHC interaction inhibition | Cerulean-Runt/Venus-CBFb-SMMHC FRET ratio 530/480, 1 h | 0.74% of 220,000 active | AID 1434 | inhibition, % at 20 µM | Q01196+Q13951;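 active means mean inhibition across duplicate retests at 20 µM reaching about 50%, limit read from the data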;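 further: 0% = DMSO wells and 100% = wells with excess untagged CBFb-SMMHC; inhibitors lower the FRET ratio by blocking Runt binding to CBFb-SMMHC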
# Target sequence (Q01196 whole entry, looked up, the tested form may be a part): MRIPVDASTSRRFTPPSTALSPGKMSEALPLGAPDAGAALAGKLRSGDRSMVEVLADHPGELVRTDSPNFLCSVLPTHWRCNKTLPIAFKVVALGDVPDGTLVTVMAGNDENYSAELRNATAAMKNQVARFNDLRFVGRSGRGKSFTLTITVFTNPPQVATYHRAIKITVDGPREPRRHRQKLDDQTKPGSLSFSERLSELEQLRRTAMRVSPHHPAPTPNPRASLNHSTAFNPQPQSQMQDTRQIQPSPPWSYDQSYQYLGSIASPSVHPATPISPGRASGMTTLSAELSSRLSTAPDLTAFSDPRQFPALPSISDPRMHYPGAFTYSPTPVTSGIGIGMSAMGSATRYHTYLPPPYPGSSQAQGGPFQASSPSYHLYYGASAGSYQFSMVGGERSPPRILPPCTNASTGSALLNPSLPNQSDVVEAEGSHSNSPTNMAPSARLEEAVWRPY
# Target sequence (Q13951 whole entry, looked up, the tested form may be a part): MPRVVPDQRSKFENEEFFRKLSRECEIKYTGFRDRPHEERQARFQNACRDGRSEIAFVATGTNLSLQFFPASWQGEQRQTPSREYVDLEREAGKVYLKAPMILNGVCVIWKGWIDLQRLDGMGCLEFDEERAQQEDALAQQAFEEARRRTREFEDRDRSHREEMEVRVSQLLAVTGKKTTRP
# Hck-Nef inh – human Hck-Nef kinase inhibition | Recombinant Hck-YEEI plus Nef, Z-Lyte FRET kinase assay | P08631 | inhibition, % at 20 µM | 0.68% of 220,000 active | AID 463187;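 active means Hck-Nef kinase inhibition above about 50%, limit read from the data; inactive means inhibition below that limit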;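 further: 0% = DMSO with Hck plus Nef and 100% = Hck alone without Nef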
# Runt-CBFb FRET – Runt domain-CBFb interaction inhibition; Q01196+Q13951; 0.46% of 220,000 active; Cerulean-Runt/Venus-CBFb FRET ratio 530/480, 1 h; AID 1496; inhibition, % at 20 µM;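 active means inhibition over about 50% at 20 µM in the single-dose screen, limit read from the data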;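 further: 0% = DMSO wells and 100% = excess unlabeled CBFb competitor control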
#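 Measured by: fluorescence energy transfer, 422 nm excitation, 530/480 nm emission; Assay system: Cerulean-Runt domain; Medium: Tris pH 7.5 buffer with BSA; Measure: loss of energy transfer signal; Controls: 5 µM unlabeled CBFb as full-inhibition high control; Incubation: protein complex preformed 1 h, compound exposure 1 h, room temperature, dark.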
# RanGTP-Impb inh – disruptors of Ran-importin-beta complex formation – biochemical, FRET, CFP-Ran, YFP-importin-beta, homogeneous, primary screen; cell-free CFP-Ran/YFP-importin-beta FRET ratio; 1.1% of 300,000 active; inhibition, % (concentration not given with the values);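 active means more than half of the replicate wells show a fall in the fluorescence ratio signal beyond about 16%, limit read from the data, passing the limit was not always enough; inconclusive means exactly half of the replicate wells pass the set limit; inactive means fewer than half of replicates pass the limit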;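 further: 0% = DMSO wells and 100% = Ran loaded with GDP instead of GTP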
# Starred values were filed as active, the others as inactive; ? = inconclusive; nt = no result shown.
SMILES,Runt-SMMHC FRET,Hck-Nef inh,Runt-CBFb FRET,RanGTP-Impb inh
Cc1c(C#N)c(=O)oc2ccc3ccccc3c12,97*,8,71*,1
CCOC(=O)c1c(C)[nH]c(C(=O)CN2CC(C)OC(C)C2)c1C (stereo unspecified),-1,-1,-4,29*
Cc1ccnc(NC(=O)c2ccc(S(=O)(=O)N3CCC(C)CC3)cc2)c1,nt,nt,nt,0
COCCCn1c(C(=O)N2CCOCC2)cc2c(=O)n3ccccc3nc21,nt,nt,nt,0
CC(=O)Oc1cc2c(cc1Cl)C(c1cccs1)CC1(CC(C)(C)NC(=S)N1)O2 (stereo unspecified),1,18,0,-2
Cc1cc(NCCCOC(C)C)n2c(nc3ccccc32)c1C#N,nt,nt,nt,26*
CN1CCc2c(C#N)c(N3CCOCC3)nc(NCC3CCCO3)c2C1 (stereo unspecified),6,11,33,70*
N#CC1=C(N)N2C(=C(C#N)C1c1ccc(Br)cc1)Nc1ccccc12 (stereo unspecified),60*,7,19,23*
N#Cc1c(NC(=O)c2ccc(Br)o2)n(-c2ccccc2)c2nc3ccccc3nc12,81*,35,38,162*
O=C(CCc1ccccc1)NNC(=S)NC(=O)c1ccc(Cl)cc1,4,-1,16,-3
Cc1cccc(CN2CCCC(C(=O)c3ccc4c5c(cccc35)CC4)C2)n1 (stereo unspecified),2,154*,-2,-4
N#C/C(=C\c1c(N2CCCCCC2)nc2ccccn2c1=O)C(N)=O,nt,nt,nt,-3
CCOC(=O)c1sc(Nc2nc3c(OC)cccc3s2)cc1C,92*,23,41,10
Cc1cc(C)cc(-n2c(N)c(C(=O)Nc3c(C)n(C)n(-c4ccccc4)c3=O)c3nc4ccccc4nc32)c1,-80,54*,-9,-6
O=c1oc2ccccc2cc1-c1ccccc1,2,12,-3,-5
NS(=O)(=O)c1cc(C(=O)N2CCc3ccccc32)c(Cl)cc1Cl,-1,1,1,3
Cc1ccc(-n2nc3c(c2NC(=O)CC(C)C)CS(=O)(=O)C3)cc1,nt,nt,nt,3
Cc1nn(C)c(Cl)c1CN1CCN(C2CCCCC2)C(CCO)C1 (stereo unspecified),-5,19,118*,4
CCOC(=O)Nc1c2ccccc2nc2ccccc12,82*,39,65*,131*
CCOCCCn1c(=N)c(C(=O)Nc2cc(C)on2)cc2c(=O)n3ccccc3nc21,nt,68*,nt,nt
CCc1nc(NCCN2CCOCC2)c(C#N)c2c1CCCC2,-5,-12,0,-2
N#CC1=C(N)Oc2cc(N)ccc2C1c1ccc(Cl)cc1 (stereo unspecified),nt,nt,nt,61*
COC(=O)c1ccc2c(=O)n(CCCCCC(=O)NCc3ccc4c(c3)OCO4)c(=O)[nH]c2c1,2,3,0,35*
COCCNC(=O)c1cn(C)c2ccc(S(=O)(=O)N3CCCCC3)cc2c1=O,nt,nt,nt,1
Cc1cccc(NC(=O)CSc2n[nH]c(-c3ccncc3)n2)c1C,nt,nt,nt,-3
CCOC(=O)c1cn2c3c(c(F)c(F)cc3c1=O)SC(N1CCOCC1)=N2,nt,11,nt,nt
COc1ccc2cc(C(N)=O)/c(=N\NC(=O)c3ccccc3)oc2c1,nt,nt,nt,14
COC(=O)c1ccccc1C(=O)N1CCC(CCC(=O)NC2CC2)CC1,nt,nt,nt,0
O=C(NCCC1CCCCN1S(=O)(=O)c1ccccc1)C(=O)NCc1ccncc1 (stereo unspecified),nt,nt,nt,2
COC(=O)C1=CN(C(C)C)C=C(C(=O)OC)C1c1cccc(OC)c1,-16,61*,72*,66*
